Experiment [1] can be described thus: Cytotoxicity against human PLC/PRF/5 cells assessed as growth inhibition. Type of experiment: functional, cell-based.
For experiment [2], the target named is RAF proto-oncogene serine/threonine-protein kinase (Homo sapiens) (UniProt P04049). In words: Inhibition of raf kinase in human PLC/PRF/5 cell lysate at 10 uM after 24 hrs.
Experiment [3] deals with Signal transducer and activator of transcription 3 (Homo sapiens) (UniProt P40763). The experiment in a line: Inhibition of STAT3-mediated cyclin D1 protein expression in human PLC/PRF/5 cells at 5 to 10 uM after 24 hrs by Western blot analysis. Type of experiment: cell-based. A digest of the protocol: (§1)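 PLC5 cells in FBS-containing medium treated 24 h at 5 and 10 µM; whole-cell lysates immunoblotted for phospho-STAT3, total STAT3, cyclin D1 and survivin.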

The target is the same in experiment [4]. In words: Inhibition of IL6-induced STAT3 phosphorylation in human PLC/PRF/5 cells at 10 uM after 24 hrs by ELISA. Type of experiment: cell-based. An outline of the steps:
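PLC5 cells pre-treated with IL-6 1 ng/mL, then exposed to compound at 10 µM for 24 h; lysates incubated on antibody-coated plate capturing phospho- and non-phospho-STAT3; phospho-STAT3 detected by absorbance at 450 nm; mean ± SD, N = 3.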
A general note: ELISA stands for enzyme-linked immunosorbent assay.

Experiment [5] has as its system PLC-PRF-5. The experiment in a line: Induction of apoptosis in human PLC/PRF/5 at 5 to 10 uM by flow cytometry. Type of experiment: functional. A digest of the protocol: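 PLC5 cells treated 24 h at 5 and 10 µM; trypsinized, washed in PBS, stained with propidium iodide 30 min at 37 °C in the dark; apoptotic fraction read as sub-G1 population by flow cytometry; triplicate experiments.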
Background: In flow cytometry, cells or beads pass a laser one at a time.

Experiment [6] relates to PLC-PRF-5. In words: Induction of apoptosis in human PLC/PRF/5 cells assessed as DNA fragmentation at 5 to 10 uM by ELISA. Type of experiment: functional, cell-based. An outline of the steps:
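PLC5 cells treated 24 h at 5 and 10 µM in culture; cell death quantified as DNA fragmentation by ELISA kit following manufacturer's standard protocol.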

In experiment [7] the target is Signal transducer and activator of transcription 3 (Homo sapiens) (UniProt P40763). In words: Inhibition of STAT3-mediated survivin expression in human PLC/PRF/5 cells at 5 to 10 uM after 24 hrs by Western blot analysis. Type of experiment: cell-based. A digest of the protocol: as §1
For experiment [8], the target named is RAF proto-oncogene serine/threonine-protein kinase (Homo sapiens) (UniProt P04049). The conditions noted are these: 5 uM.

The source of these data is ChEMBL document CHEMBL1795305, “Sorafenib derivatives induce apoptosis through inhibition of STAT3 independent of Raf” (Eur J Med Chem, 2011).

For orientation: IC50 means the concentration needed to halve the response being measured. As a reminder, the inhibition is the share of the control response that was lost under treatment.

Active and inactive are the calls of the source. The calls are words filed in the database; no cut-off is given here. A value given as a limit tells only on which side of the number the result lay.

Chain of Signal transducer and activator of transcription 3 (Homo sapiens) (P40763 whole entry): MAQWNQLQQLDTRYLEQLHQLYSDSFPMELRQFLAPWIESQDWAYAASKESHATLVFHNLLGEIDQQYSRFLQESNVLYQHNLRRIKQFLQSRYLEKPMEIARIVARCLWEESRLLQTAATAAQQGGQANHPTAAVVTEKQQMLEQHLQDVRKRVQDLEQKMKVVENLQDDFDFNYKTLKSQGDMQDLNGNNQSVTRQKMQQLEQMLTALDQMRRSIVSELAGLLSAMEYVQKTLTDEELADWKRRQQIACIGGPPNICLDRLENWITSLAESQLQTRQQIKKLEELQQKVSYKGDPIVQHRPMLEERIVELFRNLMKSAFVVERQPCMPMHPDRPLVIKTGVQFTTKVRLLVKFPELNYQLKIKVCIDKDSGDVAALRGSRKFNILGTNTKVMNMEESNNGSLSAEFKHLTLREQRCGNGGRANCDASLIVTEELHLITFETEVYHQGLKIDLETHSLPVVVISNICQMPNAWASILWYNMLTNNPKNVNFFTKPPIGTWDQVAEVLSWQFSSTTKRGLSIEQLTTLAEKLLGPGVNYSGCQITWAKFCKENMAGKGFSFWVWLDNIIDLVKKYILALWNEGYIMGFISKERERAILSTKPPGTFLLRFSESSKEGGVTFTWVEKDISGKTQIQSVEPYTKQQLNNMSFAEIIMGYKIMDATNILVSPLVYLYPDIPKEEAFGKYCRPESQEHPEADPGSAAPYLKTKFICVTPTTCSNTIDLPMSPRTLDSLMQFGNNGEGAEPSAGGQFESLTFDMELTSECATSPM

Regarding `CNC(=O)c1cc(Oc2ccc(NS(=O)(=O)c3ccc(C(F)(F)F)cc3Br)cc2)ccn1`, in experiment [1] (Homo sapiens, PLC-PRF-5), the IC50 was more than 40 µM.
For the compound `CNC(=O)c1cc(Oc2ccc(NC(=O)c3ccc(C(F)(F)F)cc3)cc2)ccn1`, the IC50 in experiment [1] (Homo sapiens, PLC-PRF-5) was more than 40 µM.
For the compound `CNC(=O)c1cc(Oc2ccc(NS(=O)(=O)c3ccc([N+](=O)[O-])cc3)cc2)ccn1`, the IC50 in experiment [1] (Homo sapiens, PLC-PRF-5) was more than 40 µM.
As to `O=C(Nc1ccc(Oc2ccnc3ccccc23)cc1)c1cc(C(F)(F)F)ccc1F`, the IC50 in experiment [1] (Homo sapiens, PLC-PRF-5) was 21.1 µM.
On to `Cc1cc(Oc2ccnc3c([N+](=O)[O-])cccc23)ccc1NC(=O)c1cc(C(F)(F)F)cc(C(F)(F)F)c1`, for which the IC50 in experiment [1] (Homo sapiens, PLC-PRF-5) is more than 40 µM.
In the case of SC-1 [listing 1 of 2 here], the inhibition entry in experiment [2] is “inactive”. Further, the inhibition entry in experiment [3], in experiment [4] and in experiment [7] was “Active” in each case. Besides, the outcome in experiment [5] and in experiment [6] was Active.
For `O=C(Nc1cccc(Oc2ccnc3c([N+](=O)[O-])cccc23)c1)c1cc(C(F)(F)F)cc(C(F)(F)F)c1`, the IC50 in experiment [1] (Homo sapiens, PLC-PRF-5) is more than 40 µM.
As for `O=[N+]([O-])c1cc(C(F)(F)F)ccc1S(=O)(=O)Nc1ccc(Oc2ccnc3c([N+](=O)[O-])cccc23)cc1`, the IC50 in experiment [1] (Homo sapiens, PLC-PRF-5) was more than 40 µM.
On the same count and under the same terms, then `CC(=O)Nc1cccc2c(Oc3cccc(NC(=O)c4cc(C(F)(F)F)cc(C(F)(F)F)c4)c3)ccnc12`, with 10.8 µM.
For the compound `O=[N+]([O-])c1cc(C(F)(F)F)ccc1S(=O)(=O)Nc1ccc(Oc2ccnc3ccccc23)cc1`, the inhibition result in experiment [3] and in experiment [7] was “inactive” throughout. The IC50 in experiment [1] (Homo sapiens, PLC-PRF-5) is more than 40 µM.
Consider `O=C(Nc1ccc(Oc2ccnc3ccccc23)cc1)c1cc(C(F)(F)F)cc(C(F)(F)F)c1`, for which the IC50 in experiment [1] (Homo sapiens, PLC-PRF-5) is 16 µM.
`O=[N+]([O-])c1cccc2c(Oc3ccc(NS(=O)(=O)c4ccc(C(F)(F)F)cc4Br)cc3)ccnc12`: in experiment [1] (Homo sapiens, PLC-PRF-5), the IC50 is more than 40 µM.
In the case of `CNC(=O)c1cc(Oc2ccc(NS(=O)(=O)c3ccc4ccccc4c3)cc2)ccn1`, the IC50 in experiment [1] (Homo sapiens, PLC-PRF-5) is more than 40 µM.
Same read-out and setting: then `CNC(=O)c1cc(Oc2ccc(NC(=O)c3cc(C(F)(F)F)ccc3F)cc2)ccn1`, with more than 40 µM.
Take `CNC(=O)c1cc(Oc2ccc(NC(=O)Nc3ccc(Cl)c(C(F)(F)F)c3)cc2)ccn1` [SORAFENIB]: the IC50 in experiment [1] (Homo sapiens, PLC-PRF-5) turned out to be 8.3 µM. In experiment [8], the inhibition stood at 50%.
`CNC(=O)c1cc(Oc2ccc(NS(=O)(=O)c3ccccc3)cc2)ccn1`: the half-inhibitory concentration (IC50) in experiment [1] (Homo sapiens, PLC-PRF-5) was more than 40 µM.
Same read-out and setting: then `O=C(Nc1ccc(Oc2ccnc3c([N+](=O)[O-])cccc23)cc1)c1cc(C(F)(F)F)cc(C(F)(F)F)c1`, with more than 40 µM; and `CNC(=O)c1cc(Oc2ccc(NS(=O)(=O)c3ccc(F)cc3)cc2)ccn1`, with more than 40 µM.
Turning to SC-1 [listing 2 of 2 here], the IC50 in experiment [1] (plc-prf-5) was 7.5 µM.
Turning to `Nc1cccc2c(Oc3cccc(NC(=O)c4cc(C(F)(F)F)cc(C(F)(F)F)c4)c3)ccnc12`, the IC50 in experiment [1] (Homo sapiens, PLC-PRF-5) turned out to be 19 µM.
Turning to `CC(=O)Nc1cccc2c(Oc3ccc(NC(=O)c4cc(C(F)(F)F)cc(C(F)(F)F)c4)c(C)c3)ccnc12`, the IC50 in experiment [1] (Homo sapiens, PLC-PRF-5) was more than 40 µM.
Take `O=S(=O)(Nc1ccc(Oc2ccnc3ccccc23)cc1)c1ccc(C(F)(F)F)cc1Br`: in experiment [1] (Homo sapiens, PLC-PRF-5), the IC50 is more than 40 µM.
Turning to `O=C(Nc1ccc(Oc2ccnc3c([N+](=O)[O-])cccc23)cc1)c1cc(C(F)(F)F)ccc1F`, in experiment [1] (Homo sapiens, PLC-PRF-5), the IC50 was more than 40 µM.
As for `CNC(=O)c1cc(Oc2ccc(NC(=O)c3cc(C(F)(F)F)cc(C(F)(F)F)c3)cc2)ccn1`, the half-maximal inhibitory concentration (IC50) in experiment [1] (Homo sapiens, PLC-PRF-5) was more than 40 µM.
As for `CNC(=O)c1cc(Oc2ccc(NS(=O)(=O)c3ccc(C(C)(C)C)cc3)cc2)ccn1`, in experiment [1] (Homo sapiens, PLC-PRF-5), the IC50 was more than 40 µM.
In the case of `Cc1cc(Oc2ccnc3c(N)cccc23)ccc1NC(=O)c1cc(C(F)(F)F)cc(C(F)(F)F)c1`, in experiment [1] (Homo sapiens, PLC-PRF-5), the IC50 turned out to be 25.4 µM.
As for `CNC(=O)c1cc(Oc2ccc(NS(=O)(=O)c3ccccc3[N+](=O)[O-])cc2)ccn1`, the IC50 in experiment [1] (Homo sapiens, PLC-PRF-5) was more than 40 µM.
